Screening results from PubChem.
An excerpt weighted towards active compounds, which were near 4.5% of everything screened.
TAAR1 ag: agonists of human TAAR1. AID 624467. activation, % at 3 µM. 360,000 compounds, 0.99% hits. Q96RJ0. CHO RD-HGA16 TAAR1, Fluo-8 calcium fluorescence; vehicle wells 0%, saturating PEA agonist 100%;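 active = activation above the mean activation of all test compounds in the run plus 3 SD, cut at about 38% in these data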
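Test system: RD-HGA16 (CHO) cells co-expressing Gα16 and hTAAR1 | Doses: Single dose, 3 µM | Schedule: 17-24 h seeding, 75 min 37 °C dye, 30 min RT | Evaluation: % activation from peak over basal fluorescence ratio, DMSO-to-PEA scaled | Technique: Kinetic Fluo-8 calcium fluorescence | Benchmarks: Low control DMSO, high control PEA (EC100)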
TAAR1 antagonist: antagonists of human TAAR1 | CHO RD-HGA16 TAAR1, Fluo-8 calcium fluorescence, antagonist | inhibition, % at 3 µM | 360,000 compounds, 1.5% hits | AID 624466;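 active = inhibition above a per-plate cutoff, the mean inhibition of test compounds on that plate plus 3 SD, cut at about 49% in these data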;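 also: 0% = DMSO plus EC80 beta-PEA response and 100% = DMSO alone without agonist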
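Assay system: CHO-derived RD-HGA16 cells stably expressing human TAAR1 plus Gα16. Timing: 140 s kinetic read after compound, 140 s after agonist. Technique: kinetic Fluo-8 calcium fluorescence measurement. Measure: % inhibition of agonist calcium response.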
CHO parental Ca: counter-screen: ATP calcium response change in parental CHO cells | parental CHO-K1, ATP-induced calcium, Fluo-8 fluorescence | inhibition, % at 5.6 µM | 330,000 compounds, 0.63% hits | AID 463079;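 active = inhibition above that plate's mean sample inhibition plus 3 SD, cut at about 26% in these data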;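 also: 0% = ATP-challenged DMSO wells and 100% = DMSO wells without ATP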
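Material: Parental CHO cells | Reagent: ATP | Compound dosing: Single nominal dose of 5.6 µM per compound | Detection: Intracellular calcium via Fluo-8 no-wash fluorescent dye | Read-out: % inhibition of ATP-induced calcium mobilization | Benchmarks: Low control ATP plus DMSO, high control DMSO only | Replicates: Singlicate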
OX1R antag-1: antagonists of human orexin 1 receptor (OX1R); O43613; OX1R-expressing cells, FRET antagonist read-out; inhibition, % at 6.6 µM; 330,000 compounds, 1.8% hits; in the data active = inhibition mostly above about 38%, no sharp cut-off; inactive = mostly below about 40%;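 also: 0% = agonist challenge alone and 100% = reference antagonist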
Target sequence (O43613 whole entry, looked up): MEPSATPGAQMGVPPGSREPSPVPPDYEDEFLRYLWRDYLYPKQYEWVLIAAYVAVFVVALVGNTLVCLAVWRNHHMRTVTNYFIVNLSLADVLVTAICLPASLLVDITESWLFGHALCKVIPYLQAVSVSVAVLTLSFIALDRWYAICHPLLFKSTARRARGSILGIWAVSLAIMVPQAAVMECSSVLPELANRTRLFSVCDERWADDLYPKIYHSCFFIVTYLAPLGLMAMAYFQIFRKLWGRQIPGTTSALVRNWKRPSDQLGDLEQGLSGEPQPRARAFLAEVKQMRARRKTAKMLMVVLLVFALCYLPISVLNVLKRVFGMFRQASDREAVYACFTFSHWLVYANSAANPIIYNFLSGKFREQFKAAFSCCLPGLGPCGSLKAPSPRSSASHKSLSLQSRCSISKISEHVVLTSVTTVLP
GPR7 antagonist: blocks human GPR7 receptor signaling. AID 1861. inhibition, % at 4.4 µM. 290,000 compounds, 1.1% hits. GPR7-expressing cells, fluorescence antagonist assay. P48145; in the data active = inhibition above about 16%, passing the limit was not always enough;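 also: cells stimulated with the agonist NPW; 0% = agonist with vehicle and 100% = vehicle without agonist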
OX1R antag-2: human HCRTR1 antagonism. O43613. CHO/OX1R cells, Fluo-8 calcium fluorescence, orexin A. 330,000 compounds, 0.43% hits. inhibition, % at 5 µM;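 active = inhibition above its plate's threshold, mean inhibition of all tested compounds on the plate plus 3 SD, cut at about 37% in these data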;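 also: 0% = orexin A challenge wells and 100% = SB-334867-A antagonist wells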
Starred values were filed as active, the others as inactive.

COc1cc(/C=C2\SC(=S)N(Nc3ccccc3)C2=O)ccc1O was read as TAAR1 ag 54.4*, TAAR1 antagonist 56.6*, CHO parental Ca 42.4*, OX1R antag-1 21.2, GPR7 antagonist 13.4 and OX1R antag-2 40.0.
O=C1C=C(Nc2cccc3cccnc23)c2ccccc2C1=O was read as TAAR1 ag -0.8, TAAR1 antagonist -7.7, CHO parental Ca -8.2, OX1R antag-1 64.4*, GPR7 antagonist -10.6 and OX1R antag-2 -10.1.
COc1cc(C(=O)NC2CC(C)CC(C)(C)C2)cc(OC)c1OC (centres undefined) was read as TAAR1 ag -1.6 and TAAR1 antagonist -18.3.
`COc1ccccc1OCCNC(=O)CN(c1cccc(C)c1)S(=O)(=O)c1ccccc1` gave TAAR1 ag 5.3, TAAR1 antagonist 49.3*, CHO parental Ca -24.6, OX1R antag-1 71.9*, GPR7 antagonist -18.1 and OX1R antag-2 17.0.
Screening O=C1c2ccccc2/C(=C\c2ccc(Br)nc2)N1c1ccccc1 returned TAAR1 ag 1.6 and TAAR1 antagonist 3.4.
For O=C(COc1ccccc1C(=O)O)Nc1ccc(SC(F)F)cc1 the results were TAAR1 ag 1.4, TAAR1 antagonist -12.6, CHO parental Ca -11.8, OX1R antag-1 13.4, GPR7 antagonist 19.1 and OX1R antag-2 -28.4.
Screening CCOc1cc(/C=C2\SC(=S)N(Nc3ccccc3)C2=O)ccc1O returned TAAR1 ag 51.4*, TAAR1 antagonist 60.0*, CHO parental Ca 32.6, OX1R antag-1 18.1, GPR7 antagonist -0.3 and OX1R antag-2 19.0.
Screening O=C(Nc1ccc2[nH]c(=O)[nH]c2c1)c1ccc([N+](=O)[O-])o1 returned TAAR1 ag 0.9, TAAR1 antagonist 3.9, CHO parental Ca -7.2, OX1R antag-1 43.0* and OX1R antag-2 -2.1.
`CCCCNc1ccc2c(c1)OC[C@@H](Cc1ccccc1)NS2(=O)=O` gave TAAR1 ag 3.2 and TAAR1 antagonist -5.2.
Screening COc1cccc(C=NN(C)c2c([N+](=O)[O-])cc(C(F)(F)F)cc2[N+](=O)[O-])c1O returned TAAR1 ag -1.3 and TAAR1 antagonist -13.5.
Screening Nc1ccc(Nc2nc(-c3cc4ccccc4oc3=O)cs2)cc1 returned TAAR1 ag 2.0, TAAR1 antagonist 1.4, CHO parental Ca 0.2, OX1R antag-1 2.8, GPR7 antagonist -6.4 and OX1R antag-2 -6.1.
For C/C=C(\C)C(=O)OC1CC(C)(C)C[C@H]2C3=CC[C@@H]4[C@@]5(C)CCC(O[C@@H]6O[C@@H](C(=O)O)[C@@H](O)C(O[C@@H]7OC[C@H](O)[C@@H](O)[C@@H]7O[C@@H]7OC(CO)C(O)[C@@H](O)[C@@H]7O)C6O[C@@H]6OC(CO)C(O)C(O)C6O)[C@@](C)(CO)[C@@H]5CC[C@]4(C)[C@]3(C)CC(O)[C@@]12CO (some centres undefined) the results were TAAR1 ag 9.6, TAAR1 antagonist 17.6, CHO parental Ca 41.3*, OX1R antag-1 9.3 and OX1R antag-2 45.0.
For Cc1nc(N2CCN(Cc3ccc4c(c3)OCO4)CC2)c2cc(-c3ccccc3)sc2n1 the results were TAAR1 ag -1.6, TAAR1 antagonist -18.0, CHO parental Ca -19.0, OX1R antag-1 37.5, GPR7 antagonist -12.7 and OX1R antag-2 -16.7.
COCCN(CCOC)C(=O)[C@@H](Cc1ccccc1)NC(=O)[C@H]1O[C@@H](n2ccc(N)nc2=O)[C@H](O)[C@@H]1O was read as TAAR1 ag 0.3 and TAAR1 antagonist -16.4.
NC(=Nc1ccc(Cl)cc1)c1ccccc1 was read as TAAR1 ag 43.3*, TAAR1 antagonist 16.7, CHO parental Ca -6.9, OX1R antag-1 13.1, GPR7 antagonist 0.3 and OX1R antag-2 -5.5.
For COc1cc(C(=O)NC(=S)NNC(=O)c2ccc3c(c2)OCO3)cc(OC)c1OC the results were TAAR1 ag 52.0*, TAAR1 antagonist -11.6, CHO parental Ca -12.4, OX1R antag-1 16.7, GPR7 antagonist -7.1 and OX1R antag-2 -20.2.
COC(=O)c1c(-c2ccc(OC)cc2)c2c(c3c4cc(OC)ccc4n(C(=O)c4ccccc4)c13)C(=O)N(C)C2 was read as TAAR1 ag 1.5 and TAAR1 antagonist 23.9.
Screening CCOC(=O)Cc1csc2nc(-c3ccccc3)cn12 returned TAAR1 ag 3.1 and TAAR1 antagonist -21.2.
For N=c1c(C(=O)NCC2CCCO2)cc2c(=O)n3ccccc3nc2n1Cc1ccco1 (centres undefined) the results were TAAR1 ag -0.3, TAAR1 antagonist 3.6, CHO parental Ca -10.0, OX1R antag-1 57.1*, GPR7 antagonist -6.6 and OX1R antag-2 -10.3.
`COc1ccc(OCC(O)CNC(C)c2ccccc2)cc1` (centres undefined) gave TAAR1 ag 4.4, TAAR1 antagonist -25.8, CHO parental Ca -23.4, OX1R antag-1 3.9, GPR7 antagonist 5.7 and OX1R antag-2 -18.0.
Screening CCc1ccc(OCCNc2cc(N3CCNC(C)C3)ccc2[N+](=O)[O-])cc1 (centres undefined) returned TAAR1 ag 43.4*, TAAR1 antagonist 8.5, CHO parental Ca 7.5, OX1R antag-1 5.6 and OX1R antag-2 16.7.
COc1ccc2[nH]c(=O)c(CN(Cc3cccs3)S(=O)(=O)c3c(C)ccc4nsnc34)cc2c1 was read as TAAR1 ag 29.9, TAAR1 antagonist 54.6*, CHO parental Ca -16.0, OX1R antag-1 17.4, GPR7 antagonist -6.7 and OX1R antag-2 -18.2.
For CC(C)(C)C(=O)NC(=S)NNC(=O)c1sc2ccccc2c1Cl the results were CHO parental Ca 40.5*, OX1R antag-1 8.0, GPR7 antagonist -7.5 and OX1R antag-2 69.0*.
`O=S(=O)(Cc1ccc(Cl)cc1)Oc1ccc(Cl)cc1` gave TAAR1 ag 0.2 and TAAR1 antagonist 54.6*.
Screening CCN(CCNC(=O)CN(C)S(=O)(=O)c1cccc2nsnc12)c1ccccc1 returned TAAR1 ag 14.6, TAAR1 antagonist 23.9, CHO parental Ca -26.5, OX1R antag-1 16.4, GPR7 antagonist 2.6 and OX1R antag-2 -15.9.
`CC(=O)Nc1ccc(NC(=O)COC(=O)c2c3c(nc4ccccc24)CCN(Cc2ccccc2)C3)cc1` gave TAAR1 ag 19.9, TAAR1 antagonist 63.2*, CHO parental Ca -7.4, OX1R antag-1 25.9, GPR7 antagonist -5.1 and OX1R antag-2 -1.5.
For O=C(COC(=O)c1cc(-c2cccs2)nn1-c1ccccc1)Nc1ccc(F)c([N+](=O)[O-])c1 the results were TAAR1 ag 7.4, TAAR1 antagonist 49.2*, CHO parental Ca -4.3, OX1R antag-1 25.2, GPR7 antagonist 6.2 and OX1R antag-2 -19.4.
Cc1ccc(C(=O)Oc2cc(N)n(S(=O)(=O)c3ccc(C)cc3)n2)cc1 was read as TAAR1 ag 7.0, TAAR1 antagonist -19.4, CHO parental Ca -11.3, OX1R antag-1 19.8, GPR7 antagonist -13.5 and OX1R antag-2 -18.2.
Screening CCCc1cc(=O)n2[nH]c(C)nc2n1 returned TAAR1 ag 7.7, TAAR1 antagonist 1.8, CHO parental Ca 1.2, OX1R antag-1 -0.9, GPR7 antagonist 1.2 and OX1R antag-2 -0.5.
